Results taken from ChEMBL document CHEMBL1129074, “Inhibitors of human immunodeficiency virus type 1 derived from gp41 transmembrane protein: structure--activity studies” (J Med Chem, 1996).
Peptide text beside a SMILES is read from it.

Key:
[1] = test system: MT4; assay: (§1) Inhibitory potency of gp41 fragment against HIV-1 induced cytopathic effect in MT-4 cell assay at 20 uM; assay type: functional; conditions: Homo sapiens
Method in brief: (§2)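 MT4 cells (exponential growth) at 5×10^5 cells/mL infected with HIV-1 IIIB (100× TCID50) for 1 h at 37 °C, diluted 6-fold, added to serially diluted peptide in RPMI 1640/FCS medium; mock-infected controls. After 5 days at 37 °C, 5% CO2, cells lysed with Nonidet-40 and DNA content read by propidium iodide. Inhibition = restoration of infected-cell growth relative to uninfected controls; cytotoxicity measured in parallel.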

[2] = test system: MT4; assay: Inhibitory potency of gp41 fragment against HIV-1 induced cytopathic effect in MT-4 cell assay at 6.4 uM; assay type: functional; conditions: Homo sapiens
[3] = test system: MT4; assay: Inhibitory potency of gp41 fragment against HIV-1 induced cytopathic effect in MT-4 cell assay at 5 uM; assay type: functional; conditions: Homo sapiens
[4] = test system: MT4; assay: as §1; assay type: functional, Homo sapiens; conditions: Homo sapiens, MT4; method in brief: as §2
[5] = test system: MT4; assay: Inhibitory potency of gp41 fragment against HIV-1 induced cytopathic effect in MT-4 cell assay at 8 uM; assay type: functional; conditions: Homo sapiens
[6] = test system: MT4; assay: Inhibitory potency of gp41 fragment against HIV-1 induced cytopathic effect in MT-4 cell assay at 16 uM; assay type: functional; conditions: Homo sapiens
[7] = test system: MT4; assay: Inhibitory potency of gp41 fragment against HIV-1 induced cytopathic effect in MT-4 cell assay; assay type: functional, cell-based; conditions: Homo sapiens
[8] = test system: MT4; assay: Inhibitory potency of gp41 fragment against HIV-1 induced cytopathic effect in MT-4 cell assay at 80 uM; assay type: functional; conditions: Homo sapiens

In the case of CC[C@H](C)[C@H](NC(=O)CNC(=O)[C@H](Cc1c[nH]c2ccccc12)NC(=O)[C@@H](NC(=O)[C@@H](NC(=O)[C@H](CC(C)C)NC(=O)[C@H](CCC(N)=O)NC(=O)[C@H](CC(C)C)NC(=O)[C@H](CC(C)C)NC(=O)[C@H](Cc1c[nH]cn1)NC(=O)[C@H](CCC(N)=O)NC(=O)[C@H](CCC(N)=O)NC(=O)[C@H](C)NC(=O)[C@H](CCC(=O)O)NC(=O)[C@@H](NC(=O)[C@H](C)NC(=O)[C@H](CCCN=C(N)N)NC(=O)[C@H](CC(C)C)NC(=O)[C@H](CC(C)C)NC(=O)[C@H](CC(N)=O)NC(=O)[C@H](CC(N)=O)NC(C)=O)[C@@H](C)CC)[C@@H](C)O)C(C)C)C(=O)N[C@@H](C)C(=O)N[C@@H](C)C(=O)N[C@@H](CC(C)C)C(=O)N[C@@H](CCC(N)=O)C(=O)N[C@@H](C)C(=O)N[C@@H](CCCN=C(N)N)C(=O)N[C@H](C(=O)N[C@@H](C)C(=O)N[C@@H](C)C(=O)N[C@H](C(=O)N[C@@H](CCC(=O)O)C(=O)N[C@@H](C)C(=O)N[C@@H](Cc1ccc(O)cc1)C(=O)N[C@@H](CC(C)C)C(=O)N[C@@H](C)C(=O)N[C@@H](C)C(=O)N[C@@H](CCC(N)=O)C(=O)O)C(C)C)[C@@H](C)CC (Ac-NNLLRAIEAQQHLLQLTVWGIAALQARIAAVEAYLAAQ-OH), the inhibition at 20 µM [1] is reported as 22%.
CCCCCCCCCCCCC(N)C(=O)N[C@@H](CC(C)C)C(=O)N[C@@H](CCC(N)=O)C(=O)N[C@@H](CC(C)C)C(=O)N[C@H](C(=O)N[C@H](C(=O)N[C@@H](Cc1c[nH]c2ccccc12)C(=O)NCC(=O)N[C@H](C(=O)N[C@@H](CCCCN)C(=O)N[C@@H](CCC(N)=O)C(=O)N[C@@H](CC(C)C)C(=O)N[C@@H](CCC(N)=O)C(=O)N[C@@H](C)C(=O)N[C@@H](CCCN=C(N)N)C(=O)N[C@H](C(=O)O)[C@@H](C)CC)[C@@H](C)CC)C(C)C)[C@@H](C)O (stereo partly drawn) (HELM PEPTIDE1{[CCCCCCCCCCCCC(N)C(=O)[*:2]].L.Q.L.T.V.W.G.I.K.Q.L.Q.A.R.I}$$$$V2.0) showed an inhibition at 6.4 µM [2] of 37%.
With CCCCCCCCCCCCC(N)C(=O)N[C@@H](CCC(N)=O)C(=O)N[C@@H](Cc1c[nH]cn1)C(=O)N[C@@H](CC(C)C)C(=O)N[C@@H](CC(C)C)C(=O)N[C@@H](CCC(N)=O)C(=O)N[C@@H](CC(C)C)C(=O)N[C@H](C(=O)N[C@H](C(=O)N[C@@H](Cc1c[nH]c2ccccc12)C(=O)NCC(=O)N[C@H](C(=O)N[C@@H](CCCCN)C(=O)N[C@@H](CCC(N)=O)C(=O)N[C@@H](CC(C)C)C(=O)N[C@@H](CCC(N)=O)C(=O)N[C@@H](C)C(=O)N[C@@H](CCCN=C(N)N)C(=O)N[C@H](C(=O)N[C@@H](CC(C)C)C(=O)N[C@@H](C)C(=O)N[C@H](C(=O)N[C@@H](CCC(=O)O)C(=O)N[C@@H](CCCN=C(N)N)C(=O)N[C@@H](Cc1ccc(O)cc1)C(=O)N[C@@H](CC(C)C)C(=O)N[C@@H](CCCCN)C(=O)N[C@@H](CC(=O)O)C(=O)N[C@@H](CCC(N)=O)C(=O)O)C(C)C)[C@@H](C)CC)[C@@H](C)CC)C(C)C)[C@@H](C)O (stereo partly drawn) (HELM PEPTIDE1{[CCCCCCCCCCCCC(N)C(=O)[*:2]].Q.H.L.L.Q.L.T.V.W.G.I.K.Q.L.Q.A.R.I.L.A.V.E.R.Y.L.K.D.Q}$$$$V2.0) the inhibition at 5 µM [3] was 10%, the inhibition at 20 µM [4] was 0% and the inhibition at 8 µM [5] was 15%.
CCCCCCCCCCCCC(N)C(=O)N[C@@H](CCC(N)=O)C(=O)N[C@@H](CC(C)C)C(=O)N[C@H](C(=O)N[C@H](C(=O)N[C@@H](Cc1c[nH]c2ccccc12)C(=O)NCC(=O)N[C@H](C(=O)N[C@@H](CCCCN)C(=O)N[C@@H](CCC(N)=O)C(=O)N[C@@H](CC(C)C)C(=O)N[C@@H](CCC(N)=O)C(=O)N[C@@H](C)C(=O)N[C@@H](CCCN=C(N)N)C(=O)N[C@H](C(=O)O)[C@@H](C)CC)[C@@H](C)CC)C(C)C)[C@@H](C)O (stereo partly drawn) (HELM PEPTIDE1{[CCCCCCCCCCCCC(N)C(=O)[*:2]].Q.L.T.V.W.G.I.K.Q.L.Q.A.R.I}$$$$V2.0) gave an inhibition at 16 µM [6] of 32% and an IC50 [7] of 8.9 µM.
For CC[C@H](C)[C@H](NC(=O)[C@H](CCCN=C(N)N)NC(=O)[C@H](C)NC(=O)[C@H](CCC(N)=O)NC(=O)[C@H](CC(C)C)NC(=O)[C@H](CCC(N)=O)NC(=O)CCCCCNC(=O)CCCCCNC(=O)[C@@H](NC(=O)[C@@H](NC(=O)[C@H](CC(C)C)NC(=O)[C@H](CCC(N)=O)NC(=O)[C@H](CC(C)C)NC(=O)[C@H](CC(C)C)NC(=O)[C@H](Cc1c[nH]cn1)NC(=O)[C@H](CCC(N)=O)NC(C)=O)[C@@H](C)O)C(C)C)C(=O)N[C@@H](CC(C)C)C(=O)N[C@@H](C)C(=O)N[C@H](C(=O)N[C@@H](CCC(=O)O)C(=O)O)C(C)C (HELM PEPTIDE1{[ac].Q.H.L.L.Q.L.T.V.[O=C(CCCCCN[*:1])[*:2]].[O=C(CCCCCN[*:1])[*:2]].Q.L.Q.A.R.I.L.A.V.E}$$$$V2.0), the inhibition at 80 µM [8] was 27%.
